Ten molecules from ChEMBL document CHEMBL2384935, “Role of Amphiphilicity in the Design of Synthetic Mimics of Antimicrobial Peptides with Gram-negative Activity” (ACS Med Chem Lett, 2013) can be followed below.

Converted amounts (≈) assume the structure as drawn.

Series [1] in a line: Hemolytic activity in human RBC assessed as hemoglobin release after 1 hr. As to conditions: human red blood cells. In kind it is ADME, cell-based, Erythrocyte. Put shortly: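 Human red blood cells were exposed to the compounds. The value is the HC50, the concentration that produces 50% hemolysis of the RBCs.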
The test system of another series is Staphylococcus aureus. As to the kind of experiment: Antibacterial activity against Staphylococcus aureus ATCC 27660 assessed as growth inhibition after 18 hrs by CLSI microbroth dilution assay. In kind it is functional. To be noted: ATCC 27660, 18 h. (Broth dilution looks for growth in wells or tubes with falling amounts of substance.)
In another series the test system is Escherichia coli. As to the kind of experiment: Antibacterial activity against Escherichia coli ATCC 25922 assessed as growth inhibition after 18 hrs by CLSI microbroth dilution assay. In kind it is functional. To be noted: ATCC 25922, 18 h.

By HC50 is commonly meant the concentration that lyses half of the red blood cells. The term MIC denotes the smallest concentration in the dilution series that meets the test's criterion for growth inhibition. With `NCCCOc1cc(OCCCN)cc(-c2cc(NC(=O)c3ccc(-c4ccccc4)cc3)cc(-c3cc(OCCCN)cc(OCCCN)c3)c2)c1`, the 50% haemolytic concentration (HC50) at 1 h in series [1] was 113 µg/mL. Moreover, the MIC in the series on Staphylococcus aureus worked out at 1.56 µg/mL (≈ 2.17 µM); in the series with Escherichia coli, 25 µg/mL (≈ 34.8 µM).
Regarding `NCCCOc1cc(OCCCN)cc(-c2cc(-c3cc(OCCCN)cc(OCCCN)c3)cc(-c3cc(C(F)(F)F)cc(C(F)(F)F)c3)c2)c1`, in series [1], the concentration for 50% haemolysis (HC50) at 1 h came out at 34 µg/mL. The minimal inhibitory concentration (MIC) was 1.56 µg/mL (≈ 2.12 µM) in the series with Staphylococcus aureus and 6.25 µg/mL (≈ 8.51 µM) with Escherichia coli.
For `Cc1ccc(-c2cc(-c3cc(OCCCN)cc(OCCCN)c3)cc(-c3cc(OCCCN)cc(OCCCN)c3)c2)cc1` the same measures were 279 µg/mL, 0.78 µg/mL (≈ 1.27 µM) and 3.13 µg/mL (≈ 5.11 µM).
In the same order, the values of `NCCCOc1cc(OCCCN)cc(-c2cc(NC(=O)c3ccccc3)cc(-c3cc(OCCCN)cc(OCCCN)c3)c2)c1` are above 1000 µg/mL, 50 µg/mL (≈ 77.9 µM) and above 50 µg/mL.
In the same order, the values of `NCCCOc1cc(OCCCN)cc(-c2cc(-c3ccccc3)cc(-c3cc(OCCCN)cc(OCCCN)c3)c2)c1` are 537 µg/mL, 12.5 µg/mL (≈ 20.9 µM) and 3.13 µg/mL (≈ 5.23 µM).
Consider `NCCCOc1cc(OCCCN)cc(-c2cc(NC(=O)c3ccc4ccccc4c3)cc(-c3cc(OCCCN)cc(OCCCN)c3)c2)c1`, for which the HC50 at 1 h in series [1] was determined as 422 µg/mL. Also, the MIC in the series on Staphylococcus aureus was 6.25 µg/mL (≈ 9.03 µM); in the series with Escherichia coli, above 50 µg/mL.
In the same order, the values of `NCCCOc1cc(OCCCN)cc(-c2cc(-c3cc(OCCCN)cc(OCCCN)c3)cc(-c3cc4ccccc4[nH]3)c2)c1` are 634 µg/mL, 1.56 µg/mL (≈ 2.45 µM) and 6.25 µg/mL (≈ 9.8 µM).
In the same order, the values of `CC(C)(C)c1ccc(-c2cc(-c3cc(OCCCN)cc(OCCCN)c3)cc(-c3cc(OCCCN)cc(OCCCN)c3)c2)cc1` are 41 µg/mL, 1.56 µg/mL (≈ 2.38 µM) and 3.13 µg/mL (≈ 4.78 µM).
In the same order, the values of `NCCCOc1cc(OCCCN)cc(-c2cc(NC(=O)Cc3c[nH]c4ccccc34)cc(-c3cc(OCCCN)cc(OCCCN)c3)c2)c1` are 519 µg/mL, 12.5 µg/mL (≈ 18 µM) and above 50 µg/mL.
With Ac-GIGKFLKKAKKFGKAFVKILKK-NH2, the 50% haemolytic concentration (HC50) at 1 h in series [1] amounted to 120 µg/mL. For the same molecule, the MIC with Staphylococcus aureus amounted to 8 µg/mL; in the series with Escherichia coli it was 16 µg/mL.
